Test results reported in ChEMBL document CHEMBL6121061, “Metabolomics-Guided Discovery of Bipolarolides H-O, New Ophiobolin-Type Sesterterpenes with Antibacterial Activity from the Marine-Derived Fungus Uzbekistanica storfjordensis sp. nov” (2025).
≈ marks a conversion by molar mass, not a printed value. Calls of active or inactive are those of the source. The calls are words filed in the database; no cut-off is given here.

Tests used:
Streptococcus agalactiae [1] = test: Antibacterial activity against Streptococcus agalactiae ATCC 12386 assessed as inhibition of bacterial growth at 100 uM by broth microdilution method; assay type: functional, organism-based
Procedure, shortened: (§1)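 Broth microdilution per EUCAST, run in duplicate, for two independent experiments. Pure compounds came from 10 mM stocks in 20% DMSO, diluted with water, and were tested at a final 100 μM for growth inhibition. Controls were gentamycin at 0.03–32 μg/mL (positive) and 0.25% DMSO with growth medium (negative).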

Enterococcus faecalis = test: Antibacterial activity against Enterococcus faecalis ATCC 29122 assessed as inhibition of bacterial growth at 100 uM by broth microdilution method; assay type: functional, organism-based; procedure, shortened: as §1
Staphylococcus aureus = test: Antibacterial activity against Staphylococcus aureus ATCC 25923 assessed as inhibition of bacterial growth at 100 uM by broth microdilution method; assay type: functional, organism-based; procedure, shortened: as §1
Escherichia coli = test: Antibacterial activity against Escherichia coli ATCC 25922 assessed as inhibition of bacterial growth at 100 uM by broth microdilution method; assay type: functional, organism-based; procedure, shortened: as §1
Pseudomonas aeruginosa = test: Antibacterial activity against Pseudomonas aeruginosa ATCC 27853 assessed as inhibition of bacterial growth at 100 uM by broth microdilution method; assay type: functional, organism-based; procedure, shortened: as §1
Streptococcus agalactiae [2] = test: Antibacterial activity against Streptococcus agalactiae ATCC 12386 by broth microdilution method; assay type: functional
Procedure, shortened: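 MIC was found by EUCAST broth microdilution in duplicate over 12.5–125 μM, using compounds from 10 mM stocks in 20% DMSO diluted in water. OD600 was plotted as a concentration-effect curve, and MIC was taken as the concentration giving an OD600 of 0.05. Gentamycin at 0.03–32 μg/mL served as the positive control.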

Streptococcus agalactiae [3] = test: Antibacterial activity against Streptococcus agalactiae ATCC 12386 assessed as inhibition of bacterial growth at 100 uM by broth microdilution method

| MIC (Streptococcus agalactiae [2]) [µM] | Structure (SMILES) | Activity (Streptococcus agalactiae [1]) | Activity (Enterococcus faecalis) | Activity (Staphylococcus aureus) | Activity (Escherichia coli) | Activity (Pseudomonas aeruginosa) | Activity (Streptococcus agalactiae [2]) | Activity (Streptococcus agalactiae [3]) |
| --- | --- | --- | --- | --- | --- | --- | --- | --- |
| 64 (≈ 27.5 µg/mL) | CC(C)=CCC[C@H](C)[C@H]1CC[C@]2(C)C[C@H]3C4=C(CC[C@@H]12)C(=O)N(CCO)[C@@H]4C[C@@]3(C)O | Active | inactive | inactive | inactive | inactive |  |  |
|  | CC(CCC[C@H](C)[C@H]1CC[C@]2(C)C[C@H]3C4=C(CC[C@@H]12)C(=O)N(CCO)[C@@H]4C[C@@]3(C)O)C(=O)O (stereo partly specified) |  | inactive | inactive | inactive | inactive | inactive |  |
|  | C/C(=C\CC[C@H](C)[C@H]1CC[C@]2(C)C[C@H]3C4=C(CC[C@@H]12)C(=O)N(CCO)[C@@H]4C[C@@]3(C)O)CO |  | inactive | inactive | inactive | inactive | inactive |  |
|  | CC(CO)CCC[C@H](C)[C@H]1CC[C@]2(C)C[C@H]3C4=C(CC[C@@H]12)C(=O)N(CCO)[C@@H]4C[C@@]3(C)O (stereo partly specified) |  | inactive | inactive | inactive | inactive | inactive |  |
| 66 (≈ 28.2 µg/mL) | CC(C)=C/C=C\[C@H](C)[C@H]1CC[C@]2(C)C[C@H]3C4=C(CC[C@@H]12)C(=O)N(CCO)[C@@H]4C[C@@]3(C)O | Active | inactive | inactive | inactive | inactive |  | Active |
|  | CC(C)=CCC[C@H](C)[C@H]1CC[C@]2(C)C[C@H]3[C@@H]4[C@H](CC[C@@H]12)C(=O)N1CCOC41C[C@@]3(C)O (stereo partly specified) |  | inactive | inactive | inactive | inactive | inactive |  |
|  | C/C(=C\CC[C@H](C)[C@H]1CC[C@]2(C)C[C@H]3C4=C(CC[C@@H]12)C(=O)N(CCO)[C@@H]4C[C@@]3(C)O)C(=O)O |  | inactive | inactive | inactive | inactive | inactive |  |
| 86 (≈ 40.9 µg/mL) | CC(CCC[C@H](C)[C@H]1CC[C@]2(C)C[C@H]3C4=C(CC[C@@H]12)C(=O)N(CCO)[C@@H]4C[C@@]3(C)O)COC=O (stereo partly specified) | Active | inactive | inactive | inactive | inactive |  | Active |

| Structure (SMILES) | MIC (Streptococcus agalactiae [2]) [µM] | Activity (Streptococcus agalactiae [1]) | Activity (Enterococcus faecalis) | Activity (Staphylococcus aureus) | Activity (Escherichia coli) | Activity (Pseudomonas aeruginosa) | Activity (Streptococcus agalactiae [2]) | Activity (Streptococcus agalactiae [3]) |
| --- | --- | --- | --- | --- | --- | --- | --- | --- |
| CNC(C)[C@@H]1CC[C@@H](N)[C@@H](O[C@H]2[C@H](O)[C@@H](O[C@H]3OC[C@](C)(O)[C@H](NC)[C@H]3O)[C@H](N)C[C@@H]2N)O1.CN[C@@H]1[C@@H](O)[C@@H](O[C@@H]2[C@@H](O)[C@H](O[C@H]3O[C@H](C(C)N)CC[C@H]3N)[C@@H](N)C[C@H]2N)OC[C@]1(C)O.CN[C@@H]1[C@@H](O)[C@@H](O[C@@H]2[C@@H](O)[C@H](O[C@H]3O[C@H](CN)CC[C@H]3N)[C@@H](N)C[C@H]2N)OC[C@]1(C)O (stereo partly specified) | 3 |  |  |  |  |  |  |  |
